Screening results as filed in PubChem.
Rows were chosen to be rich in hits. Some 3.1% of all compounds tested hit in one or more screens of this group.
E-selectin induc – E-selectin induction on HUVECs; 260,000 tested, 0.37% active; HUVEC E-selectin immunofluorescence imaging; normalized: neutral wells 0, TNF-alpha wells 100; activation, % at 7.58 µM;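 active = mean E-selectin-positive cell signal at least 10% of the positive control, reached in at least 60% of replicates, without over 20% cell loss; inconclusive = no rule given, readout overlaps actives, possibly toxicity-flagged; inactive = the rest, including those meeting only one limit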
Target sequence (P16581 whole entry, looked up): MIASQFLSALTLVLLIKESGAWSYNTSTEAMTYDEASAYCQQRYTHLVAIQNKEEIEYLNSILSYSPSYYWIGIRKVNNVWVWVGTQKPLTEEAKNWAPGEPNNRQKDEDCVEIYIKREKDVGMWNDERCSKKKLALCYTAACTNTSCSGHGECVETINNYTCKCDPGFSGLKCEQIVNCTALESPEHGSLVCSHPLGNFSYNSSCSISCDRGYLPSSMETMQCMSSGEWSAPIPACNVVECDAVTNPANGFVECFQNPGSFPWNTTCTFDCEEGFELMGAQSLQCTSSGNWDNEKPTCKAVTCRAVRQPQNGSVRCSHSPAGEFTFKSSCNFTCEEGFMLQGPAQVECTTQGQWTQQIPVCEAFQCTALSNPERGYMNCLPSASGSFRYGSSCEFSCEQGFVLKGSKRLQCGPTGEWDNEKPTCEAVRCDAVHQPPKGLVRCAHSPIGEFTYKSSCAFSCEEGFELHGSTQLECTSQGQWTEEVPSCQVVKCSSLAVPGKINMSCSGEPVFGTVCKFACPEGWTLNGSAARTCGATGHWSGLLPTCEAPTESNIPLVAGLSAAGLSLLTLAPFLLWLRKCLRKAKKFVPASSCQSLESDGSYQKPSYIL
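Test system: HUVEC; input: 3,000 HUVEC/well; measured by: immunofluorescence imaging; read-out: % PE-positive cells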
DENV2 CPE – DENV2-induced cell death inhibition. DENV2-infected cells, cytopathic effect rescue, plate reader. CPE inhibition, % at 9.99 µM. 350,000 tested, 1.7% active; in the data active = CPE inhibition above about 20%, passing the limit was not always enough; inconclusive = no clear call, values can overlap the other calls; tested in BHK-21 cells;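 also: 0% = median of neutral control wells and 100% = median of positive control wells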
miR-122 sensor – blocks miR-122 activity in Huh7 sensor cells; Huh7 miR-122 Renilla luciferase sensor, 48 h; neutral wells = 0, positive control = 100; activation (reporter increase), % at 12.5 µM; 340,000 tested, 0.3% active;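 active = mean replicate activation score at least 90 and every replicate individually at or above 90; inconclusive = only one of the two criteria met; inactive = neither criterion met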;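 also: higher luciferase means less miR-122 activity so hits act as miR-122 inhibitors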
rRNA inh HTS – inhibitors of bacterial rRNA selective over humanized ribosomes; GFP signal change (wild-type ribosome), % (test concentration not listed); 350,000 tested, 1.6% active; E. coli WT GFP vs humanized-ribosome RFP mutants, fluorescence, 24 h; stronger effect = lower value; DMSO median 0, no signal -100; AID 720706;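 active = significant combined selectivity score with lowered wild-type GFP, culture density cut under 30%, mutant RFP and density less affected; inactive = any of these conditions unmet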
Cneo AK release – causes C. neoformans cell lysis | adenylate kinase release luminescence, 4 h; normalised: neutral wells 0, clomiphene wells 100 | 360,000 tested, 0.2% active | lysis activity, % at 15 µM;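 active = mean lysis activity across replicates of at least 80%, whatever share of replicates individually reach that level; inactive = mean lysis activity below 80%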
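Material: C. neoformans cells | Amount: Yeast cell density of 5 × 10^6 cells/mL | Medium: Fresh YPD growth medium | Dosing: Single dose | Times: Static 4 h at 37 °C with compound, 1 h detection | Detection: AK luminescence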
* marks the source's active call; other numbers are inactive results; ? = inconclusive; nt = no result shown; [ ] = remark or other dose.

SMILES	E-selectin induc	DENV2 CPE	miR-122 sensor	rRNA inh HTS	Cneo AK release
COc1ccc2nc(NC(=O)C34CC5CC(CC(NC(C)=O)(C5)C3)C4)sc2c1	2	9	-2	-27*	2
O=C(N[C@H]1CC[C@H](CCNS(=O)(=O)c2ccc(Cl)cc2)O[C@H]1CO)c1ccccn1	0	60*	3[16.7 µM]	-11	30
CCOC(=O)c1ccc(NC(=S)NCc2cccnc2)cc1	nt	-6	13	-25	3
CN(C)c1ccc2nc3ccc(=[N+](C)C)cc-3sc2c1	nt	nt	nt	-53*	nt
CCOc1ccc(NC(=O)CSc2nnc(CCNC(=O)c3ccc(OC)cc3)n2CC)cc1	nt	nt	-1	nt	0
CC(C)N1C(=O)C2(OCCCO2)c2cc(Br)ccc21	0	4	4	5	84*
O=C(Nc1ccc(-c2ccccc2)cc1)[C@H]1[C@H](CO)[C@H]2Cn3c(cccc3=O)[C@@H]1N2Cc1ccncc1	0	nt	nt	-1	nt
CO[C@@H]1CN(C)C(=O)c2cc(NS(C)(=O)=O)ccc2OC[C@H](C)N(S(C)(=O)=O)C[C@@H]1C	0	-10	nt	3	nt
COC(=O)Cn1c(C(=O)N(C)C)cc2c1C[C@H]1CN(C(=O)c3ccccc3)[C@@](Cc3ccc(F)cc3)(C(=O)OC)[C@@H]21	0	63*	nt	27	nt
CC(=O)N(C)C[C@H]1Oc2cc(-c3ccccc3F)ccc2S(=O)(=O)N([C@@H](C)CO)C[C@@H]1C	0	-5	3[16.7 µM]	-6	0
C[C@H]1CN([C@@H](C)CO)C(=O)c2cc(C3=CCCC3)cnc2O[C@@H]1CN(C)C(=O)C1CCC1	0	-5	9[16.7 µM]	-4	2
C[C@@H]1CN([C@H](C)CO)C(=O)c2cc(NC(=O)C3CCCCC3)ccc2O[C@@H](C)CCCCO[C@@H]1CN(C)CC1CCCCC1	0	-13	3[16.7 µM]	-7	0
CCN(CC)CCN(C(=O)Cn1nnc(-c2ccc(C)o2)n1)C(C(=O)NC(C)(C)C)c1cccs1 (stereo not drawn)	128*	-4	1	10	nt
CNC[C@@H]1Oc2ccc(NS(=O)(=O)c3c(C)noc3C)cc2C(=O)N([C@@H](C)CO)C[C@H]1C	0	0	-11[16.7 µM]	5	8
COc1ccc2c3c([nH]c2c1)[C@H](CO)N(C(=O)C1CCOCC1)CC31CCN(S(C)(=O)=O)CC1	0	35*	nt	0	nt
O=C(C[C@@H]1CC[C@@H](NC(=O)CC2CC2)[C@@H](CO)O1)NCC(F)(F)F	0	62*	12[16.7 µM]	5	8
C[C@@H]1CN(C)C(=O)c2cccc(N)c2O[C@H]1CN(C)S(C)(=O)=O	nt	nt	nt	-1	nt
CC(C)NC(=O)Nc1ccc2c(c1)CC(=O)N([C@@H](C)CO)C[C@H](C)[C@@H](CN(C)Cc1ccc(C(=O)O)cc1)O2	37*	?	-6[16.7 µM]	0	-1
C[C@H]1CN([C@@H](C)CO)C(=O)c2cccc(NC(=O)NC3CCCCC3)c2O[C@@H]1CN(C)S(=O)(=O)c1ccc(Cl)cc1	0	27*	-4[16.7 µM]	-7	0
CC(/C=N/N1CCN(c2ccccn2)CC1)=C\c1ccccc1	nt	23*	-7	2	-2
COc1ccc(NC(=O)N(C)C[C@@H]2Oc3c(NS(=O)(=O)c4ccccc4)cccc3C(=O)N([C@@H](C)CO)C[C@H]2C)cc1	3	nt	0[16.7 µM]	-1	nt
O=C(C[C@H]1CC[C@@H]2[C@H](COC[C@@H](O)CN2S(=O)(=O)c2ccc(Cl)cc2)O1)NCCN1CCCC1	0	-5	-5[16.7 µM]	5	8
C[C@@H]1CCCCO[C@@H](CN(C)C(=O)c2ccccc2)[C@H](C)CN([C@@H](C)CO)C(=O)c2cc(NC(=O)C3CCCCC3)ccc2O1	0	71*	-13[16.7 µM]	-5	0
COc1ccccc1N1CCN(S(=O)(=O)CCNC(=O)CCc2ccccc2)CC1	nt	119*	2	-6	-1
Cc1cccc(Cn2nc(C)c(NC(=O)c3ccc(F)cc3)c2C)c1	4	10	nt	-9	nt
SMILES	E-selectin induc	DENV2 CPE	miR-122 sensor	rRNA inh HTS	Cneo AK release
O=S(=O)(c1ccccc1)N1CC2(C1)[C@H](c1ccccc1)[C@@H](CO)N2CC1CCOCC1	0	36*	nt	-2	nt
c1ccc(CCNc2ncnc3c2cnn3-c2ccccc2)cc1	nt	nt	-1	-53*	-3
CO[C@H]1CN(C)C(=O)c2cc(NC(=O)c3ccccc3)ccc2OC[C@H](C)N(C)C[C@H]1C	2	6	-2[16.7 µM]	6	-3
CC(C)C[C@@H](CO)N1CCN(Cc2cccc(C#N)c2)CCC1=O	0	20*	-1	10	0
Cc1[nH]c(SCC(=O)Nc2cc(S(C)(=O)=O)ccc2Cl)nc1Cc1ccccc1	2	4	nt	-22*	-1
COC(=O)c1ccccc1NCc1cc(=O)oc2cc(O)c(O)cc12	1	-2	0	-22*	0
COc1cccc(NC(=O)C(=O)N/N=C/c2cc(C)n(-c3ccc(Cl)c(Cl)c3)c2C)c1	nt	3	-10	-18*	-1
NNC(=O)c1c[nH]c2ccc(OCc3ccccc3)cc12	nt	4	nt	-27*	nt
CCC(=O)N1[C@H](CO)[C@@H](c2ccccc2)C12CN(Cc1nccs1)C2	0	73*	nt	3	nt
O=C(C[C@@H]1CC[C@@H](NC(=O)c2cccc(F)c2)[C@@H](CO)O1)NCc1ccc(Oc2ccccc2)cc1	-1	7	nt	-9	-3
Cc1ccccc1-c1ccc([C@@H]2[C@H]3CN(C(=O)Nc4ccccc4)CCCCN3[C@H]2CO)cc1	0	61*	4[16.7 µM]	-50	2
CC(C)NC(=O)N1[C@H](C(=O)N2CCC(Cc3ccccc3)CC2)[C@@H](CO)[C@@H]2Cn3c(cccc3=O)[C@@H]21	0	26*	22[16.7 µM]	3	3
C[C@H]1CN([C@@H](C)CO)C(=O)Cc2cc(NC(=O)NC3CCCCC3)ccc2O[C@@H]1CN(C)CC1CCCCC1	0	?	-8[16.7 µM]	-24	-4
COc1ccc2c3c([nH]c2c1)[C@@H](CO)N(C(=O)c1ccc(F)cc1)CC31CN(Cc2cccnc2)C1	0	7	nt	-1	nt
CCOC(=O)c1cnc2c(c(C)nn2C)c1Oc1cc(Cl)cc(Cl)c1	0	-1	nt	5	nt
COc1ccccc1C(=O)Nc1ccc2c(c1)C(=O)N(C)C[C@H](OC)[C@@H](C)CN(C)[C@@H](C)CO2	0	-12	nt	1	43
O=S1(=O)c2ccc(Br)cc2OCCC2CCCCN21 (stereo not drawn)	0	-4	nt	-21*	nt
CN1c2ccc(-c3ccc(F)cc3)cc2[C@@H]2[C@@H](CCN2C(=O)Nc2cc(F)ccc2F)[C@@H]1CO	0	-22	-10[16.7 µM]	-4	4
COc1ccc(OC)c(-c2csc(NC(=O)CN3C(=O)NC4(CCCC4)C3=O)n2)c1	-2	-4	nt	-25*	nt
COc1ccc(NC(=O)CSc2c3c(nc4ccccc24)CCCC3)c(OC)c1	2	nt	-13	nt	1
Cc1noc(C)c1NC(=O)Nc1ccc2c(c1)C(=O)N(C)[C@@H]1CC[C@H](CC(=O)N[C@H]3CCN(Cc4ccccc4)C3)O[C@@H]1CO2	0	-1	47[16.7 µM]	6	100*
